Measured values: PubChem BioAssay AID651651 (Broad Institute, 2012)
Active and inactive are the calls of the source.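 The calls were made as follows: active = signal-lowering compounds whose fitted half-effect concentration is no more than twice the top tested dose; inconclusive = flat curve with 30 to 70% inhibition, or poor fit; inactive = the rest.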

Test: quencher artefacts in RAD54 branch migration readout – biochemical, Cy5 label, cherry-picked samples, artefact control for RAD54 inhibitor project, dose response (AID 651651)
Conditions: Cy5 DNA fluorescence quench counter-screen; series mostly up to 50 µM
In short: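 Medium: 25 mM Tris pH 7.5, 3 mM MgCl2, 2 mM ATP. Material: human RAD54 enzyme. Quantity: RAD54 30 nM in enzyme mix. Technique: Cy5 fluorescence. Schedule: 60 min reaction at room temperature after substrate addition. Dosing: pinned compound dose series, 10 mM stock solutions.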

Structure (SMILES) | outcome
COc1ccccc1CNC(=O)C[C@@H]1C[C@@H]2c3cc(NC(=O)CN(C)C)ccc3O[C@@H]2[C@@H](CO)O1 | inactive
C[C@@H]1CN([C@@H](C)CO)C(=O)c2cc(C3=CCCC3)cnc2O[C@@H]1CN(C)C(=O)Nc1ccc(F)cc1 | inactive
CN(C)c1ccc2c(c1)[C@@H]1C[C@@H](CC(=O)NCc3cc(F)ccc3F)O[C@H](CO)[C@@H]1O2 | inactive
COc1ccc(NC(=O)Nc2ccc3c(c2)CC(=O)N([C@H](C)CO)C[C@H](C)[C@H](CN(C)S(=O)(=O)c2ccc(OC)cc2)O3)cc1 | inactive
COc1ccc(CN(C)C[C@@H]2Oc3ccc(NC(=O)Nc4ccc5c(c4)OCO5)cc3C(=O)N([C@H](C)CO)C[C@H]2C)cc1 | inactive
C[C@H]1CN([C@@H](C)CO)C(=O)c2cc(NS(=O)(=O)c3cccs3)ccc2O[C@@H]1CN(C)C(=O)Nc1cccc2ccccc12 | inactive
Cc1noc(C)c1NC(=O)Nc1ccc2c(c1)C(=O)N([C@@H](C)CO)C[C@H](C)[C@@H](CN(C)S(C)(=O)=O)OCCCC[C@@H](C)O2 | inactive
C[C@@H]1CN([C@H](C)CO)C(=O)c2cc(NC(=O)Nc3ccc4c(c3)OCO4)ccc2O[C@H]1CN(C)C(=O)Nc1cccc2ccccc12 | inactive
C[C@@H]1CN([C@H](C)CO)C(=O)c2cc(NC(=O)Nc3ccc4c(c3)OCO4)ccc2O[C@H]1CN(C)Cc1ccc2c(c1)OCO2 | inactive
COc1ccc(S(=O)(=O)N(C)C[C@@H]2Oc3ccc(NC(=O)Nc4ccc(C(F)(F)F)cc4)cc3C(=O)N([C@H](C)CO)C[C@H]2C)cc1 | inactive
Cc1ccc(S(=O)(=O)N(C)C[C@@H]2Oc3ccc(NC(=O)NC(C)C)cc3C(=O)N([C@H](C)CO)C[C@H]2C)cc1 | inactive
COc1cccc(S(=O)(=O)N2CCCCN3[C@@H](CO)[C@H](c4ccc(C#CCC(C)C)cc4)[C@@H]3C2)c1 | inactive
COc1ccc(CN(C)C[C@@H]2Oc3ccc(NC(=O)Nc4ccc(F)cc4)cc3C(=O)N([C@H](C)CO)C[C@H]2C)cc1 | inactive
COc1ccc(CN(C)C[C@@H]2Oc3ccc(NC(=O)NC(C)C)cc3C(=O)N([C@H](C)CO)C[C@H]2C)cc1 | inactive
COc1ccc(CN(C)C[C@@H]2Oc3ccc(NC(=O)NC4CCCCC4)cc3C(=O)N([C@@H](C)CO)C[C@H]2C)cc1 | inactive
C[C@H]1CN([C@@H](C)CO)C(=O)Cc2cc(NC(=O)Nc3cccc4ccccc34)ccc2O[C@H]1CN(C)S(=O)(=O)c1ccc(Cl)cc1 | inactive
Cc1ccc(S(=O)(=O)N(C)C[C@@H]2Oc3ccc(NC(=O)Nc4c(C)noc4C)cc3CC(=O)N([C@@H](C)CO)C[C@@H]2C)cc1 | inactive
Cc1ccc(S(=O)(=O)N(C)C[C@@H]2Oc3ccc(NC(=O)NC4CCCCC4)cc3CC(=O)N([C@H](C)CO)C[C@@H]2C)cc1 | inactive
COc1ccccc1CNC(=O)C[C@H]1C[C@@H]2c3cc(NC(=O)c4cccnc4)ccc3O[C@@H]2[C@H](CO)O1 | inactive
CN1CCN(C(=O)C[C@H]2C[C@@H]3c4cc(NC(=O)Cc5ccncc5)ccc4O[C@@H]3[C@@H](CO)O2)CC1 | inactive
COc1ccc(-c2ccc3c(c2)O[C@H](CN(C)C(C)=O)[C@H](C)CN([C@@H](C)CO)S3(=O)=O)cc1 | inactive
Cc1noc(C)c1NC(=O)N(C)C[C@H]1Oc2c(NC(=O)Nc3ccc(C(F)(F)F)cc3)cccc2C(=O)N([C@@H](C)CO)C[C@H]1C | inactive
CC(C)NC(=O)Nc1ccc2c(c1)C(=O)N([C@H](C)CO)C[C@@H](C)[C@H](CN(C)S(=O)(=O)c1ccc(Cl)cc1)O2 | inactive
C[C@@H]1CN([C@@H](C)CO)C(=O)c2cc(NS(=O)(=O)c3cccs3)ccc2O[C@@H]1CN(C)C(=O)Nc1cccc2ccccc12 | inactive
COCC(=O)Nc1ccc2c(c1)[C@H]1C[C@@H](CC(=O)NCc3ccccc3F)O[C@H](CO)[C@H]1O2 | inactive
Cc1noc(C)c1NC(=O)Nc1ccc2c(c1)C(=O)N([C@H](C)CO)C[C@H](C)[C@H](CN(C)S(C)(=O)=O)OCCCC[C@H](C)O2 | inactive
COc1ccc(CN(C)C[C@@H]2Oc3ccc(NC(=O)Nc4ccccc4)cc3C(=O)N([C@@H](C)CO)C[C@H]2C)cc1 | inactive
C[C@H]1CN([C@@H](C)CO)C(=O)Cc2cc(NC(=O)Nc3cccc4ccccc34)ccc2O[C@H]1CN(C)S(=O)(=O)c1ccc(F)cc1 | inactive
COc1ccc(CN(C)C[C@@H]2Oc3ccc(NC(=O)NC(C)C)cc3C(=O)N([C@@H](C)CO)C[C@H]2C)cc1 | inactive
COc1ccc(S(=O)(=O)N(C)C[C@@H]2Oc3ccc(NC(=O)Nc4ccc5c(c4)OCO5)cc3C(=O)N([C@@H](C)CO)C[C@H]2C)cc1 | inactive
